Paper PMC3582387 (Chemistry & biology, 2012)

Key:
wild-type MEFs [1] = experiment: Cell viability, wild-type MEFs; assay type: cell-based, mouse; conditions: same dose range as leukemia cells, 24 h
Procedure, shortened: (§1)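 MEFs (wild-type or Bax−/−Bak−/−) are maintained in supplemented high-glucose DMEM (10% FBS, antibiotics, L-glutamine, HEPES, β-mercaptoethanol). They are plated at 5×10^3 cells/well and allowed 24 h before exposure to serially diluted test compound, with 0.4% DMSO as vehicle. Viability is read as CellTiter-Glo luminescence after 24 h of treatment.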

Bax−/−Bak−/− MEFs [2] = experiment: Cell viability, Bax−/−Bak−/− MEFs; assay type: cell-based, mouse; conditions: same dose range as leukemia cells, 24 h
Procedure, shortened: as §1

wild-type MEFs [3] = experiment: Caspase 3/7 activation, wild-type MEFs; assay type: cell-based, mouse; conditions: 8 h
Procedure, shortened: (§2)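 Wild-type or Bax−/−Bak−/− mouse embryonic fibroblasts are kept in high-glucose DMEM with 10% FBS, penicillin/streptomycin, 2 mM L-glutamine, 50 mM HEPES, non-essential amino acids and 50 µM β-mercaptoethanol. Cells are seeded at 5×10^3/well for 24 h, then given serial dilutions of test compound or vehicle (0.4% DMSO). Caspase-Glo 3/7 reagent is added at 8 h and luminescence is read.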

Bax−/−Bak−/− MEFs [4] = experiment: Caspase 3/7 activation, Bax−/−Bak−/− MEFs; assay type: cell-based, mouse; conditions: 8 h
Procedure, shortened: as §2

MCL-1ΔNΔC [5] = molecular target: T1, MCL-1ΔNΔC (Homo sapiens, UniProt Q07820); experiment: BAX-mediated liposomal release assay, suppression by MCL-1ΔNΔC; assay type: biochemical; conditions: 20 nM tBID, 250 nM BAX
[6] = test system: MCL-1-rescued p185+Arf−/−/Mcl-1-deleted B-ALL cells; experiment: Cell viability; assay type: cell-based, murine
Procedure, shortened: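 B-ALL cells come from Mcl-1f/f Arf−/− mouse marrow transformed with BCR-ABL(p185)-IRES-luciferase. They were stably transduced with MSCV-Puro-Mcl-1, and endogenous Mcl-1 was then deleted with MSCV-Cre-IRES-GFP; cells are kept in RPMI 1640/10% FBS. Cells (4×10^4/well) get serial dilutions of test compound or 0.4% DMSO in DMEM at 37 °C, with CellTiter-Glo luminescence read at 24 h. Data are normalized to vehicle; runs are at least duplicate and repeated twice with independent cultures.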

MCL-1ΔNΔC [7] = molecular target: T1, MCL-1ΔNΔC; experiment: Competitive FP assay against the FITC-MCL-1 SAHBA/MCL-1ΔNΔC interaction; assay type: binding
[8] = test system: BCL-XL-rescued p185+Arf−/−/Mcl-1-deleted B-ALL cells; experiment: Caspase 3/7 activation; assay type: cell-based, murine; conditions: 8 h post-treatment
MCL-1ΔNΔC [9] = molecular target: T1, MCL-1ΔNΔC; experiment: Competitive FP assay against the FITC-BID BH3/MCL-1ΔNΔC interaction; assay type: binding
[10] = test system: BCL-XL-rescued p185+Arf−/−/Mcl-1-deleted B-ALL cells; experiment: Cell viability; assay type: cell-based, murine
MCL-1/BAK complex = MCL-1/BAK complex (Mus musculus, UniProt P97287); experiment: Co-immunoprecipitation of MCL-1/BAK complex in MCL-1-reconstituted B-ALL cells; assay type: cell-based, murine; conditions: 6 h incubation
Procedure, shortened: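 MCL-1-reconstituted Mcl-1-deleted B-ALL cells (5×10^6) were given vehicle or test compound for 6 h. Lysate was precleared on protein A/G, then taken with anti-MCL-1 overnight at 4°C plus A/G beads for 1 h. After three washes and elution at 90°C, SDS-PAGE/Western probed MCL-1 and BAK.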

[11] = test system: MCL-1-rescued p185+Arf−/−/Mcl-1-deleted B-ALL cells; experiment: Caspase 3/7 activation; assay type: cell-based, murine; conditions: 8 h post-treatment
Procedure, shortened: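 Mcl-1-floxed Arf−/− mouse marrow was transformed with p185-IRES-luciferase, stably rescued with MSCV-Puro-Mcl-1, and endogenous Mcl-1 was deleted via MSCV-Cre-IRES-GFP. Cells were kept in supplemented RPMI 1640 and seeded at 4×10^4/well. Serial dilutions of test compound or vehicle (0.4% DMSO) were added in DMEM at 37°C. Caspase-Glo 3/7 luminescence was read at 8 h. Values were normalized to vehicle (mean ± SEM, ≥duplicate, two independent cultures).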

BCL-XLΔC = BCL-XLΔC (Homo sapiens, UniProt Q07817); experiment: Competitive FP assay against the FITC-BID BH3/BCL-XLΔC interaction; assay type: binding
BCL-XLΔC, sequence (Q07817 1-212 limits assumed, stated change not applied): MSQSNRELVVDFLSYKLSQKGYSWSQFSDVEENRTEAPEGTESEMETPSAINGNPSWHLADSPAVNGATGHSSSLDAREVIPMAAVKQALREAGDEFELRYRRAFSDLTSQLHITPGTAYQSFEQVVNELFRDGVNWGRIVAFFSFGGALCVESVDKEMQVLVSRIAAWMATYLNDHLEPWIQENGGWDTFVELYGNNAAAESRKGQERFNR

T1 sequence (Q07820 172-327, stated change not applied): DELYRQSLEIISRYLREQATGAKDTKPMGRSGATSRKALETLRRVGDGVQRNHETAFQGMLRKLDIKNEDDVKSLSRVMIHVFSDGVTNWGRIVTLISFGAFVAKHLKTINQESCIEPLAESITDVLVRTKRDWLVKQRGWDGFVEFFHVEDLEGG
MCL-1/BAK complex, sequence (P97287 whole entry, one chain of several): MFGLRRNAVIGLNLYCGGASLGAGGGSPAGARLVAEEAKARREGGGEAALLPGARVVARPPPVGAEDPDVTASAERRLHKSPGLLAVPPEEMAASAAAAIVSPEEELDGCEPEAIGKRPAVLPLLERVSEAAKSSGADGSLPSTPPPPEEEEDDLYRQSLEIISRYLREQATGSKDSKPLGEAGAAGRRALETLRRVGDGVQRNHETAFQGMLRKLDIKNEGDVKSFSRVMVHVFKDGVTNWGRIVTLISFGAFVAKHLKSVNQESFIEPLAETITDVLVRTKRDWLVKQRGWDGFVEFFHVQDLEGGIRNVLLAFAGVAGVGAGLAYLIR

Caspase 3/7 activation in wild-type MEFs (wild-type MEFs [3]) | Caspase 3/7 activation in Bax−/−Bak−/− MEFs (Bax−/−Bak−/− MEFs [4]) | Blockade of MCL-1ΔNΔC suppression of tBID-induced BAX activation (liposomal release) (MCL-1ΔNΔC [5]) | Competition with FITC-MCL-1 SAHBA for MCL-1ΔNΔC binding (in words) (MCL-1ΔNΔC [7]) | Competition with FITC-BID BH3 for MCL-1ΔNΔC binding (in words) (MCL-1ΔNΔC [9]) | IC50 (BCL-XLΔC) | IC50 (MCL-1ΔNΔC [9]) | Fold difference of IC50 for MCL-1ΔNΔC versus IC50 of ABT-737 for BCL-XLΔC (MCL-1ΔNΔC [9]; competition with FITC-BID BH3, MIM1 less potent) | Compound | Effect on viability of wild-type MEFs (wild-type MEFs [1]) | Effect on viability of Bax−/−Bak−/− MEFs (Bax−/−Bak−/− MEFs [2]) | Effect on viability of MCL-1-dependent cells (in words) ([6]; CellTiter-Glo at 24 h) | Caspase 3/7 activation in BCL-XL-dependent cells [8] | IC50 ([10]; Mus musculus, 24 h, read-out: IC50, cell viability of BCL-XL-dependent cells) | Dissociation of the inhibitory MCL-1/BAK complex (co-immunoprecipitation) (MCL-1/BAK complex) | Caspase 3/7 activation in MCL-1-dependent cells [11] | IC50 ([6]; Mus musculus, 24 h, read-out: IC50, cell viability of MCL-1-dependent cells) | Effect on viability of BCL-XL-dependent cells (in words) ([10]; CellTiter-Glo at 24 h)
no observed caspase 3/7 activation | no observed caspase 3/7 activation | had no effect on MCL-1ΔNΔC activity | had no effect | showed no activity toward MCL-1ΔNΔC | – | – | – | CN(C)CC[C@H](CSc1ccccc1)Nc1ccc(S(=O)(=O)NC(=O)c2ccc(N3CCN(Cc4ccccc4-c4ccc(Cl)cc4)CC3)cc2)cc1[N+](=O)[O-] [ABT-737, reference compound] | no significant effect | no significant effect | no effect on the MCL-1-dependent cells | dose-responsive caspase 3/7 activation | 1.6 µM | – | – | – | –
no observed caspase 3/7 activation | no observed caspase 3/7 activation | preventing BAX suppression by MCL-1ΔNΔC | – | – | > 50 µM | 4.8 µM | 7.5 fold | Cc1cs/c(=N\C2CCCCC2)n1/N=C/c1ccc(O)c(O)c1O [MIM1, 4-((E)-(((Z)-2-(cyclohexylimino)-4-methylthiazol-3(2H)-yl)imino)methyl)benzene-1,2,3-triol] | no significant effect | no significant effect | – | – | – | dose-dependent dissociation of the inhibitory MCL-1/BAK complex | dose-dependent induction of caspase 3/7 activity | 4.2 µM | little to no effect on the BCL-XL-dependent cells
